Data from ChEMBL document CHEMBL1800074, “Novel quinoxaline derivatives for in vivo imaging of β-amyloid plaques in the brain” (Bioorg Med Chem Lett, 2011).
Activity calls are given as the source filed them. The rule behind the calls is not given here.

Experiments:
[1] = Displacement of [125I]IMPY from amyloid beta (1-42) after 2 hrs by gamma counting
Outline: (§1)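 Competition binding against [125I]IMPY on aggregated Aβ1-42, with inhibition curves built from the test ligand displacing the radioligand.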

[2] = system: Blood; assay: Biodistribution in ddY mouse blood at 37 KBq/100 ul, iv after 120 mins by gamma counting; assay type: ADME, organism-based; details: in vivo, 2 h
Outline: (§2)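 Normal ddY mice got an iv injection of the 125I-labelled ligand (no carrier added, radiochemical purity >98%). Organs were collected at 2, 30, 60 and 120 min. Activity is given as % injected dose per gram; stomach is given as % injected dose per organ. Values are the average of five mice ± standard deviation.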

[3] = system: Brain; assay: Ratio of drug uptake after 2 mins to drug uptake in 120 mins in ddY mouse brain at 37 KBq/100 ul, iv; assay type: ADME, organism-based; details: in vivo
Outline: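 Brain uptake (% injected dose per gram) in normal ddY mice after iv injection of the 125I-labelled ligand. The value is the brain 2 min / brain 120 min ratio, from five mice per time point.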

[4] = system: Heart; assay: Biodistribution in ddY mouse heart at 37 KBq/100 ul, iv after 120 mins by gamma counting; assay type: ADME, organism-based; details: in vivo, 2 h; outline: as §2
[5] = system: Intestine; assay: Biodistribution in ddY mouse intestine at 37 KBq/100 ul, iv after 30 mins by gamma counting; assay type: ADME, organism-based; details: in vivo, 0.5 h; outline: as §2
[6] = system: Kidney; assay: Biodistribution in ddY mouse kidney at 37 KBq/100 ul, iv after 60 mins by gamma counting; assay type: ADME, organism-based; details: in vivo, 1 h; outline: as §2
[7] = system: Spleen; assay: Biodistribution in ddY mouse spleen at 37 KBq/100 ul, iv after 2 mins by gamma counting; assay type: ADME, organism-based; details: in vivo; outline: as §2
[8] = system: Blood; assay: Biodistribution in ddY mouse blood at 37 KBq/100 ul, iv after 2 mins by gamma counting; assay type: ADME, organism-based; details: in vivo; outline: as §2
[9] = system: Heart; assay: Biodistribution in ddY mouse heart at 37 KBq/100 ul, iv after 2 mins by gamma counting; assay type: ADME, organism-based; details: in vivo; outline: as §2
[10] = system: Stomach; assay: Biodistribution in ddY mouse stomach assessed per organ at 37 KBq/100 ul, iv after 60 mins by gamma counting; assay type: ADME, organism-based; details: in vivo, 1 h; outline: as §2
[11] = system: Liver; assay: Biodistribution in ddY mouse liver at 37 KBq/100 ul, iv after 2 mins by gamma counting; assay type: ADME, organism-based; details: in vivo; outline: as §2
[12] = system: Lung; assay: Biodistribution in ddY mouse lung at 37 KBq/100 ul, iv after 30 mins by gamma counting; assay type: ADME, organism-based; details: in vivo, 0.5 h; outline: as §2
[13] = system: Liver; assay: Biodistribution in ddY mouse liver at 37 KBq/100 ul, iv after 60 mins by gamma counting; assay type: ADME, organism-based; details: in vivo, 1 h; outline: as §2
[14] = system: Liver; assay: Biodistribution in ddY mouse liver at 37 KBq/100 ul, iv after 120 mins by gamma counting; assay type: ADME, organism-based; details: in vivo, 2 h; outline: as §2
[15] = system: Spleen; assay: Biodistribution in ddY mouse spleen at 37 KBq/100 ul, iv after 120 mins by gamma counting; assay type: ADME, organism-based; details: in vivo, 2 h; outline: as §2
[16] = system: Brain; assay: Biodistribution in ddY mouse brain at 37 KBq/100 ul, iv after 60 mins by gamma counting; assay type: ADME, organism-based; details: in vivo, 1 h; outline: as §2
[17] = system: Lung; assay: Biodistribution in ddY mouse lung at 37 KBq/100 ul, iv after 120 mins by gamma counting; assay type: ADME, organism-based; details: in vivo, 2 h; outline: as §2
[18] = system: Brain; assay: Biodistribution in ddY mouse brain at 37 KBq/100 ul, iv after 2 mins by gamma counting; assay type: ADME, organism-based; details: in vivo; outline: as §2
[19] = system: Stomach; assay: Biodistribution in ddY mouse stomach assessed per organ at 37 KBq/100 ul, iv after 30 mins by gamma counting; assay type: ADME, organism-based; details: in vivo, 0.5 h; outline: as §2
[20] = system: Lung; assay: Biodistribution in ddY mouse lung at 37 KBq/100 ul, iv after 60 mins by gamma counting; assay type: ADME, organism-based; details: in vivo, 1 h; outline: as §2
[21] = system: Intestine; assay: Biodistribution in ddY mouse intestine at 37 KBq/100 ul, iv after 60 mins by gamma counting; assay type: ADME, organism-based; details: in vivo, 1 h; outline: as §2
[22] = system: Blood; assay: Biodistribution in ddY mouse blood at 37 KBq/100 ul, iv after 30 mins by gamma counting; assay type: ADME, organism-based; details: in vivo, 0.5 h; outline: as §2
[23] = system: Spleen; assay: Biodistribution in ddY mouse spleen at 37 KBq/100 ul, iv after 60 mins by gamma counting; assay type: ADME, organism-based; details: in vivo, 1 h; outline: as §2
[24] = system: Brain; assay: Biodistribution in ddY mouse brain at 37 KBq/100 ul, iv after 120 mins by gamma counting; assay type: ADME, organism-based; details: in vivo, 2 h; outline: as §2
[25] = system: Lung; assay: Biodistribution in ddY mouse lung at 37 KBq/100 ul, iv after 2 mins by gamma counting; assay type: ADME, organism-based; details: in vivo; outline: as §2
[26] = system: Kidney; assay: Biodistribution in ddY mouse kidney at 37 KBq/100 ul, iv after 2 mins by gamma counting; assay type: ADME, organism-based; details: in vivo; outline: as §2
[27] = system: Blood; assay: Biodistribution in ddY mouse blood at 37 KBq/100 ul, iv after 60 mins by gamma counting; assay type: ADME, organism-based; details: in vivo, 1 h; outline: as §2
[28] = system: Kidney; assay: Biodistribution in ddY mouse kidney at 37 KBq/100 ul, iv after 120 mins by gamma counting; assay type: ADME, organism-based; details: in vivo, 2 h; outline: as §2
[29] = system: Liver; assay: Biodistribution in ddY mouse liver at 37 KBq/100 ul, iv after 30 mins by gamma counting; assay type: ADME, organism-based; details: in vivo, 0.5 h; outline: as §2
[30] = system: Spleen; assay: Biodistribution in ddY mouse spleen at 37 KBq/100 ul, iv after 30 mins by gamma counting; assay type: ADME, organism-based; details: in vivo, 0.5 h; outline: as §2
[31] = system: Intestine; assay: Biodistribution in ddY mouse intestine at 37 KBq/100 ul, iv after 2 mins by gamma counting; assay type: ADME, organism-based; details: in vivo; outline: as §2
[32] = system: Intestine; assay: Biodistribution in ddY mouse intestine at 37 KBq/100 ul, iv after 120 mins by gamma counting; assay type: ADME, organism-based; details: in vivo, 2 h; outline: as §2
[33] = system: Stomach; assay: Biodistribution in ddY mouse stomach assessed per organ at 37 KBq/100 ul, iv after 120 mins by gamma counting; assay type: ADME, organism-based; details: in vivo, 2 h; outline: as §2
[34] = Lipophilicity, log D of the compound; assay type: physicochemical; details: octanol/water
[35] = system: Heart; assay: Biodistribution in ddY mouse heart at 37 KBq/100 ul, iv after 60 mins by gamma counting; assay type: ADME, organism-based; details: in vivo, 1 h; outline: as §2
[36] = system: Brain; assay: Biodistribution in ddY mouse brain at 37 KBq/100 ul, iv after 30 mins by gamma counting; assay type: ADME, organism-based; details: in vivo, 0.5 h; outline: as §2
[37] = system: Heart; assay: Biodistribution in ddY mouse heart at 37 KBq/100 ul, iv after 30 mins by gamma counting; assay type: ADME, organism-based; details: in vivo, 0.5 h; outline: as §2
[38] = system: Kidney; assay: Biodistribution in ddY mouse kidney at 37 KBq/100 ul, iv after 30 mins by gamma counting; assay type: ADME, organism-based; details: in vivo, 0.5 h; outline: as §2
[39] = system: Stomach; assay: Biodistribution in ddY mouse stomach assessed per organ at 37 KBq/100 ul, iv after 2 mins by gamma counting; assay type: ADME, organism-based; details: in vivo; outline: as §2
[40] = target: Amyloid-beta precursor protein (Homo sapiens) (UniProt P05067); assay: Binding affinity to amyloid beta (1-42) plaque in brain of patient with Alzheimer's disease at 185 KBq/100ul after 1 hr by immunofluorescence staining method; assay type: tissue-based; details: tested as the 125I-labelled form
Amyloid-beta precursor protein (Homo sapiens), sequence (P05067 whole entry): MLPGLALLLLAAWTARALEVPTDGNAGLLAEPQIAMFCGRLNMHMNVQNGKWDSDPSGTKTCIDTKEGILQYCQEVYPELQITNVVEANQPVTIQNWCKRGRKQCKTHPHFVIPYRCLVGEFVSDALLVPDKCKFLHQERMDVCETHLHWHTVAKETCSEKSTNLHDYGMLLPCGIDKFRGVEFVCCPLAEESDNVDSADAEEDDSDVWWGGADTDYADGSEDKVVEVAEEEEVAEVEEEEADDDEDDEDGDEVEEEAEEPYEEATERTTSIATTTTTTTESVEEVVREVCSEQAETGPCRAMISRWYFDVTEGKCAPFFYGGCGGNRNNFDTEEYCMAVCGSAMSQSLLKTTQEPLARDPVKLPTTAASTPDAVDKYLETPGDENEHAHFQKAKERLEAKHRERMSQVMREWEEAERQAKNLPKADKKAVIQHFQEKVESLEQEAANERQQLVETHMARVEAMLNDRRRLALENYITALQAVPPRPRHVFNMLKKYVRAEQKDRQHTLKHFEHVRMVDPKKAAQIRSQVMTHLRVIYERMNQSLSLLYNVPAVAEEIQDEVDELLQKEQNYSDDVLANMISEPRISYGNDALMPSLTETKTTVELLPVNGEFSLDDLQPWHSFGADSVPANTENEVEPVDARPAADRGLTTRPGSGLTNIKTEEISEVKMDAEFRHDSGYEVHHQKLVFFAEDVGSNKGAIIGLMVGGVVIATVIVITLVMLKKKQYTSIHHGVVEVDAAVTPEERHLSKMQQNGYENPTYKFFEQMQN
Outline: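 In vitro autoradiography with the 125I-labelled ligand on brain sections from an Alzheimer's disease patient. Plaque presence and distribution were confirmed by immunohistochemical staining with a monoclonal Aβ antibody.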

[41] = species on record: Mus musculus; assay: Binding affinity to amyloid beta plaque in APP/PS1 transgenic C57BL/6 mouse brain cortex at 185 KBq/100 ul after 1 hr by thioflavin S-fluorescence staining method; assay type: tissue-based; details: C57BL6, tested as the 125I-labelled form
[42] = Binding affinity to amyloid beta (1-42) after 2 hrs by gamma counting; outline: as §1

## CN(C)c1ccc(-c2cnc3cc(Br)ccc3n2)cc1
[1]
  Ki: 2.6 nM

## CNc1ccc2cc(-c3ccc(OCCOCCOCCF)cc3)ccc2c1
[1]
  Ki: 1.6 nM

## CN(C)c1ccc(-c2cnc3cc([125I])ccc3n2)cc1
[2]
  Drug uptake: 1.88 % ID/g
[3]
  Ratio: 5.38
[4]
  Drug uptake: 1.22 % ID/g
[5]
  Drug uptake: 18.62 % ID/g
[6]
  Drug uptake: 6.68 % ID/g
[7]
  Drug uptake: 5.69 % ID/g
[8]
  Drug uptake: 4.71 % ID/g
[9]
  Drug uptake: 14.91 % ID/g
[10]
  Drug uptake: 5.39 %ID
[11]
  Drug uptake: 30.49 % ID/g
[12]
  Drug uptake: 3.99 % ID/g
[13]
  Drug uptake: 12.5 % ID/g
[14]
  Drug uptake: 7.53 % ID/g
[15]
  Drug uptake: 1.17 % ID/g
[16]
  Drug uptake: 2.91 % ID/g
[17]
  Drug uptake: 1.95 % ID/g
[18]
  Drug uptake: 6.03 % ID/g
[19]
  Drug uptake: 3.28 %ID
[20]
  Drug uptake: 3.53 % ID/g
[21]
  Drug uptake: 22.5 % ID/g
[22]
  Drug uptake: 2.88 % ID/g
[23]
  Drug uptake: 2.22 % ID/g
[24]
  Drug uptake: 1.12 % ID/g
[25]
  Drug uptake: 14.53 % ID/g
[26]
  Drug uptake: 19.67 % ID/g
[27]
  Drug uptake: 2.98 % ID/g
[28]
  Drug uptake: 3.96 % ID/g
[29]
  Drug uptake: 15.73 % ID/g
[30]
  Drug uptake: 2.82 % ID/g
[31]
  Drug uptake: 3.43 % ID/g
[32]
  Drug uptake: 16.93 % ID/g
[33]
  Drug uptake: 8.62 %ID
[34]
  logD: 4.02
[35]
  Drug uptake: 2.17 % ID/g
[36]
  Drug uptake: 5.21 % ID/g
[37]
  Drug uptake: 2.53 % ID/g
[38]
  Drug uptake: 8.76 % ID/g
[39]
  Drug uptake: 2.06 %ID

## CNc1ccc(-c2cnc3cc(I)ccc3n2)cc1
[1]
  Ki: 7.7 nM

## CN(C)c1ccc(-c2cnc3cc(I)ccc3n2)cc1
[40]
  Activity: Active
[41]
  Activity: Active
[1]
  Ki: 4.1 nM

## Nc1ccc(-c2cnc3cc(I)ccc3n2)cc1
[1]
  Ki: 10.7 nM

## CNc1ccc(-c2ccc3cc(OCCOCCOCCF)ccc3c2)cc1
[1]
  Ki: 3 nM

## CN(C)c1ccc(-c2cn3cc([123I])ccc3n2)cc1
[42]
  Kd: 0.43 nM
